Screens (PubChem BioAssay)
Granule exo inh – lytic granule exocytosis inhibition. TALL-104 LAMP-1 surface exposure, flow cytometry; cells stimulated with thapsigargin and PMA. inhibition, % at 10 µM. 360,000 tested, 0.66% active;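 active means inhibition above about 55%, limit read from the data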
ABCB6 inh 2 – human ABCB6 transporter inhibition. K562-ABCB6 porphyrin accumulation, flow cytometry, 1 h; hits give low values. fluorescence ratio to DMSO, % at 10 µM. 360,000 tested, 0.19% active. AID 602162;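 active means fluorescence ratio to DMSO below 75%, the collection mean minus 3 SD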;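 further: signal is porphyrin accumulated inside mitochondria; 100% equals median channel fluorescence of DMSO control wells; lower ratio means ABCB6 inhibition with less porphyrin fluorescence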
hiPSC survival – increases survival of single human iPS cells; hiPSC single-cell survival, ATPlite luminescence; 100% = ROCK inhibitor wells, 0% = DMSO; survival enhancement, % at 20 µM; AID 602274; 360,000 tested, 0.044% active; in the data active means survival enhancement above about 18%;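 further: cells exposed to compounds for 16 hours before the ATP read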
MC4R barr agon – agonists of human melanocortin 4 receptor (MC4R) beta-arrestin; 360,000 tested, 0.98% active; P32245; activation, % at 8.9 µM; AID 540308; U2OS MC4R beta-arrestin complementation, luminescence; percent of melanotan II response, DMSO zero;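 active means activation above a per-plate cutoff, the mean activation of sample wells on that plate plus 3 SD, cut at about 8% in these data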
Target sequence (P32245 whole entry, looked up): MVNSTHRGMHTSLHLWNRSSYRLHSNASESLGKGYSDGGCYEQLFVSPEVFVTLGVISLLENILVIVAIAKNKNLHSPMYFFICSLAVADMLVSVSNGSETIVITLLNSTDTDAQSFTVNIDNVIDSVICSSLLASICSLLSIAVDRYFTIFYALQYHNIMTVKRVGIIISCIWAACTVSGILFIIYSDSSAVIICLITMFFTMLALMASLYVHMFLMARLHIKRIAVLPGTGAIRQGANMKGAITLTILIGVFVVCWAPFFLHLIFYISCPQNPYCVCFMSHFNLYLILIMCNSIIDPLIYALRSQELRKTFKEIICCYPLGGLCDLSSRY
TbMetRS inhib – blocks T. brucei methionyl-tRNA synthetase activity. purified T. brucei MetRS, ATP depletion, Kinase-Glo luminescence. inhibition, % at 11.9 µM. 360,000 tested, 0.4% active;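 active means inhibition above a per-plate cutoff of the control wells' mean inhibition plus 3 SD, cut at about 5.5% in these data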;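 further: 0% = DMSO wells median and 100% = median of wells with control inhibitor compound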
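Assay system: T. brucei methionyl-tRNA synthetase, purified | Medium: HEPES buffer with MgCl2, KCl, DTT, spermine, BSA, pyrophosphatase | Compound: 11.9 µM single point | Incubation: 15 min enzyme-compound preincubation, 2 h reaction, 10 min detection, 25 °C | Measured by: Kinase-Glo luciferase luminescence reporting remaining unconsumed ATP | Measure: % inhibition normalized to control-well medians | Replication: Singlicate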
MC4R antag cAMP – human MC4R antagonism in cAMP assay | inhibition, % at 6.5 µM | AID 540295 | P32245 | MC4R-expressing cells, MTII-stimulated cAMP, LANCE TR-FRET | 360,000 tested, 0.48% active;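 active means inhibition above its plate's cutoff, the mean of tested wells on that plate plus 3 SD, cut at about 29% in these data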;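 further: 0% = Melanotan II alone and 100% = Melanotan II plus saturating MCL0020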
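Assay system: human MC4R-expressing U2OS cells; reagent: Melanotan II stimulation of cells; dosing: 6.5 µM single dose; timing: compound 30 min, challenge 1 h, detection 1 h; signal: TR-FRET cAMP assay; replicates: one well per compound, no replicates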
MC4R barr ag – human MC4R beta-arrestin agonism confirmation. shares compounds with MC4R barr agon. U2OS MC4R beta-arrestin recruitment, luminescence; scaled DMSO 0%, Melanotan II 100%. activation, % at 8.9 µM. 2,400 tested, 31% active;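 active means mean activation across replicates above the hit cutoff set in the earlier primary screen, cut at about 8% in these data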
MOR-DOR barr ag – OPRM1-OPRD1 heterodimer agonism counter-screen | shares compounds with MC4R barr agon | U2OS PathHunter beta-arrestin, beta-gal luminescence; percent of deltorphin B response, DMSO zero | activation, % at 9.2 µM | 2,400 tested, 5.8% active | AID 602194;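 active means mean activation across replicates exceeds the hit threshold derived in the earlier primary screen, cut at about 18% in these data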;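 further: 100% = deltorphin B at 0.9 µM final and 0% = DMSO alone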
An asterisk follows results filed as active. An excerpt weighted towards active compounds, which were near 2.6% of everything screened.

What do the screens show for `Cc1nc2ccc(NS(=O)(=O)c3ccc(F)c(C)c3)cc2[nH]1`?
Granule exo inh: -24; ABCB6 inh 2: 97; hiPSC survival: 0; MC4R barr agon: 0; TbMetRS inhib: 0; MC4R antag cAMP: 17

How did Cc1cccc(Nc2nc(N)nc(CCl)n2)c1C do in these assays?
Granule exo inh: 43; ABCB6 inh 2: 98; hiPSC survival: -1; MC4R barr agon: 25*; TbMetRS inhib: 0; MC4R antag cAMP: 14; MC4R barr ag: 23*; MOR-DOR barr ag: 37*

How did O=C(C1CCCN(CCCc2ccccc2)C1)N1CCCCC1 (centres undefined) do in these assays?
Granule exo inh: -4; ABCB6 inh 2: 104; hiPSC survival: 0; MC4R barr agon: 0; TbMetRS inhib: 0; MC4R antag cAMP: 21

How did Cc1nn(Cc2ccccc2Cl)c(C)c1C(=O)NCCN1C(=O)S/C(=C\c2ccccc2)C1=O do in these assays?
Granule exo inh: 5; ABCB6 inh 2: 95; hiPSC survival: 0; MC4R barr agon: 20*; TbMetRS inhib: -1; MC4R antag cAMP: -16; MC4R barr ag: 12*; MOR-DOR barr ag: 5

How did Cn1cnnc1SCC(=O)Nc1ccc2nc(SCc3cccc4ccccc34)sc2c1 do in these assays?
Granule exo inh: -3; ABCB6 inh 2: 98; hiPSC survival: 0; MC4R barr agon: 9.6*; TbMetRS inhib: -1; MC4R antag cAMP: 10; MC4R barr ag: 3; MOR-DOR barr ag: 3

Results for CC1(C(=O)Nc2ccc3c(c2)OCCO3)CN(S(C)(=O)=O)CC(=O)N1CC(F)(F)F (centres undefined) ?
Granule exo inh: 5; TbMetRS inhib: 0

How did COc1cccc(/C=N/Nc2ccc([N+](=O)[O-])cn2)c1O do in these assays?
Granule exo inh: -4; ABCB6 inh 2: 92; hiPSC survival: 0; MC4R barr agon: 23*; TbMetRS inhib: -1; MC4R antag cAMP: -3; MC4R barr ag: 15*; MOR-DOR barr ag: 5

Results for CCCn1nnc(NC(=O)c2ccc(-c3cc(Cl)ccc3Cl)o2)n1 ?
Granule exo inh: 2; ABCB6 inh 2: 103; hiPSC survival: 1; MC4R barr agon: 9.6*; TbMetRS inhib: 0; MC4R antag cAMP: 2; MC4R barr ag: 8; MOR-DOR barr ag: 3

Results for CCOC(=O)/C(=N\Nc1ccc(C(C)=O)cc1)c1csc(Nc2ccccc2)n1 ?
Granule exo inh: 8; ABCB6 inh 2: 130; hiPSC survival: 1; MC4R barr agon: 21*; TbMetRS inhib: 0; MC4R antag cAMP: 21; MC4R barr ag: 13*; MOR-DOR barr ag: 4

What do the screens show for `CCn1c2ccccc2c2cc(NC(=O)COC(=O)c3ccccc3F)ccc21`?
Granule exo inh: 0; ABCB6 inh 2: 98; hiPSC survival: 3; MC4R barr agon: 9.8*; TbMetRS inhib: 0; MC4R antag cAMP: 12; MC4R barr ag: 3; MOR-DOR barr ag: 4

Results for CC(=O)/C(C#N)=C1\NC(=O)C(Cc2ccc(C)c(Cl)c2)S1 (centres undefined) ?
Granule exo inh: -1; ABCB6 inh 2: 93; hiPSC survival: 0; MC4R barr agon: -1; TbMetRS inhib: 5; MC4R antag cAMP: 10

What do the screens show for `CCOC(=O)c1c(S(=O)(=O)NCC(=O)Nc2ccc(F)cc2)c(C)n(C)c1C`?
Granule exo inh: 1; ABCB6 inh 2: 101; hiPSC survival: 0; MC4R barr agon: 1; TbMetRS inhib: 0; MC4R antag cAMP: 0
